Assay results reported in the EternaBench riboswitch data.

Experiments:
MS2 coat protein [1] = experiment: apparent Kd, MS2 coat protein; higher = weaker binding; RNA-MaP array; theophylline 2 mM where present
Procedure, shortened: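 The apparent Kd is reported as the median of filtered per-cluster binding-curve fits. To get these curves, designs transcribed by stalled E. coli RNA polymerase on Illumina sequencing-chip clusters were titrated with SNAP-549-labelled MS2 coat protein from 0.7 or 1.5 nM, doubling to 3 µM. Titrations were run without and then with constant ligand in 100 mM Tris-HCl pH 7.5, 80 mM KCl, 4 mM MgCl2, BSA, DTT, yeast tRNA and Tween-20, and green signal was normalised to red-channel RNA signal and control-cluster median Fmax.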

MS2 coat protein [2] = experiment: apparent Kd, MS2 coat protein; higher = weaker binding; RNA-MaP array
Procedure, shortened: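 The designed RNAs, transcribed from sequenced DNA templates on an Illumina sequencing chip, were incubated with fluorescently labeled MS2 coat protein at room temperature. Protein ranged from 1.5 nM to 3 μM, with 0.8–1.5 h incubation at the lowest and 10–20 min at the highest concentrations, in Tris-HCl pH 7.5 buffer with KCl, MgCl2, BSA, DTT, tRNA and Tween20, with or without input ligand. The median of per-cluster binding-curve fits gives the apparent Kd, and designs measured on fewer than 10 clusters were excluded.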

[3] = designed as: ON switch for theophylline, no ligand
[4] = ligand present: theophylline, designed as: ON switch for theophylline
[5] = designed as: OFF switch for theophylline, no ligand
[6] = ligand present: theophylline, designed as: OFF switch for theophylline
[7] = designed as: ON switch for flavin mononucleotide, no ligand
[8] = ligand present: flavin mononucleotide, designed as: ON switch for flavin mononucleotide
[9] = designed as: OFF switch for flavin mononucleotide, no ligand
[10] = ligand present: flavin mononucleotide, designed as: OFF switch for flavin mononucleotide

Sequence | apparent Kd (MS2 coat protein [1]; [3]) [nM] | apparent Kd (MS2 coat protein [1]; [4]) [nM] | apparent Kd (MS2 coat protein [1]; [5]) [nM] | apparent Kd (MS2 coat protein [1]; [6]) [nM] | also measured
AUAACAUGAGGAUCACCCAUGUAAGGUGAUACCAGACGAAGUAAAGUCCCUUGGCAGCACAAGUAAAGUUACGAAUAUUGAUAGA | 430 | 47.3 |  |  | 
AUCCUCUAGAAUGAUACCAGACCAAACAUGAGGAUCACCCAUGUAUCAGGCAAUUGUUACGUCCCUUGGCAGCAUGUAUGCCGAC | 27.7 | 28.1 |  |  | 
GAUGAACUAUUUGAUACCAGACUACAUGAGGAUCACCCAUGUGAGUUUAUACUUCUGUCAGUCCCUUGGCAGCAAAUAGUUUAUC |  |  | 19.2 | 123 | 
UGACAUUGCUCAGAUACCAGACAUGAGGAUCACCCAUGUACCGAGGUACCCGAAAGGAAUGUCCCUUGGCAGCUGAGCAAUGUCU |  |  | 10.9 | 152 | 
CAUAUUGUAACUGAUACCAGUGUACUGACAUGAGGAUCACCCAUGUUGGGUUUUGUUGUACACCCUUGGCAGCAGAAUCAAUAUG |  |  | 68.7 | 89.2 | 
AGAUCUUUCGAAAGAAGGAUCUUGGCUGAUACCAGAGACGAAAGUCUCCCUUGGCAGCAGUGCCAACAUGAGGAUCACCCAUGUA | 45.8 | 24.1 |  |  | 
AGACAUGAGGAUCACCCAUGUAGUAUGGAUACCAGAUCCAGAUUUAUCCCUUGGCAGCUGUGGUACAGCGUUGCAUCGCUCCUAG |  |  | 32.3 | 34.5 | 
UUUACAUGAGGAUCACCCAUGUGCCAUGAUACCAGACAUGAAAAUGUCCCUUGGCAGCAUGAGUGAUGCAUCCGAAAGGAUGUUU | 81.6 | 611 |  |  | 
UGAUCCUACAGAGAUACCAGUGCCACUGAGUGACCAGACACAUGAGGAUCACCCAUGUAACACCCUUGGCAGCUCAACUAGAGGG | 20.4 | 69.7 |  |  | 
AGCCUCAUACAUGAGGAUCACCCAUGUGAUACCAGUCAGGAAACUGACCCUUGGCAGCGCAUGAGGAUCACCCAUGUGCGAGGCA |  |  | 43.5 | 192 | 
CCUCAUGUGUAUCACCACAUGAGUGGUGAUACCAGCAUCGAAAGAUGCCCUUGGCAGCACCAACAUGAGGAUCACCCAUGUAAUA | 352 | 101 |  |  | 
AAACGUUGCUGCGAUACCAGACAUGAGGAUCACCCAUGUACCAAGGUAAGAAAAUAACAUGUCCCUUGGCAGCGCAGCAACGAAA |  |  | 15.4 | 412 | 
UCUUUCUAUAGUGAUACCAGACGUACAUGAGGAUCACCCAUGUUACAUUCUUGGUUAAAAGUCCCUUGGCAGCACGAUUUGUUCG |  |  | 9.51 | 10.2 | 
ACAUGAGGAUCACCCAUGUUCCUCAUUGAUACCAGUGAAUUUAGACGCCCUUGGCAGCGAGUUUUUUUAUAAGAAGUUUUUUUUU |  |  | 660 | 1310 | 
UAUAGUGUGAUGGAUACCAGCAGAGAAAACGUUUAUCCUAACAUGAGGAUCACCCAUGUAUGCCCUUGGCAGCUGUUGUGUUAUA |  |  | 31.7 | 31.8 | 
GAUGAACUAUUUGAUACCAGACUACAUGAGGAUCACCCAUGUGAGUUUCGUCCUCUGCCAGUCCCUUGGCAGCAAAUAGUUUAUC |  |  | 18.9 | 194 | 
AGGAAACAACAUGAGGAUCACCCAUGUGAUACCAGUAUCAAAAGAUACCCUUGGCAGCACACAUGACAUGAGGAUCACCCAUGUA | 41.4 | 84.4 |  |  | 
UUAAUGGAGCUUUUAUUUACGAUUUCUGAUACCAGUGUUUCAUUUCACCCUUGGCAGCAGUGACAUGAGGAUCACCCAUGUAAUA | 25.7 | 22.8 |  |  | 
AAUAACAUGAGGAUCACCCAUGUAAAAGAUACCAGAUGCAUGAUGAUCCCUUGGCAGCUUAAACGCGAUUGAUUACAAUCGCGAA | 34.4 | 91.8 |  |  | 
CGCCGUACGUCAGGAUAUCACAAUUGGAUCCAUCACAUGAGGAUCACCCAUGUUUACAAGUAGAAUGAGAAGGGACAAGGAUAA |  |  |  |  | apparent Kd (MS2 coat protein [2]; [7]): 49.3 nM; apparent Kd (MS2 coat protein [2]; [8]): 43.8 nM
GGGUCGCGUUCGGCCGCCACUUGGAAACAUGAGGAUCACCCAUGUCAUAUGGUGGGACAUGUUGUAAGGACCGGGAACCGUCCUA |  |  |  |  | apparent Kd (MS2 coat protein [2]; designed as: OFF switch for tryptophan, no ligand): 64.2 nM; apparent Kd (MS2 coat protein [2]; ligand present: tryptophan, designed as: OFF switch for tryptophan): 88.1 nM
GUGUUCACUGCAGGAUAUGUACAUGAGGAUCACCCAUGUUGAAACGGCUGGAAUCGGCAGAUGAAACAGAAGGGCAUGAAAAUU |  |  |  |  | apparent Kd (MS2 coat protein [2]; [7]): 12.8 nM; apparent Kd (MS2 coat protein [2]; [8]): 9.09 nM
AGAAAUACAUGAGGAUCACCCAUGUGCAUCCUGACUAGUUGACAGGAUAUCAGUCUUACCUGGGCUGAGAAGGGUCCGCGUAGC |  |  |  |  | apparent Kd (MS2 coat protein [2]; [9]): 19.8 nM
AAACGACAUGAGGAUCACCCAUGUACCUUUUACCUAGGAUAUCAGGUGCAUCAUACGUGCUGAGAAGGAGGCUCGC |  |  |  |  | apparent Kd (MS2 coat protein [2]; [7]): 64.1 nM; apparent Kd (MS2 coat protein [2]; [8]): 59.7 nM
GACGCUGCAGGAUAUACUACGAGACUCACCCACAUUAUAUGACAUGAGGAUCACCCAUGUAGAAGGGCAAUGUG |  |  |  |  | apparent Kd (MS2 coat protein [2]; [9]): 10.4 nM; apparent Kd (MS2 coat protein [2]; [10]): 12.6 nM
AAGUAGGAAGGAUAUACAUGAGGAUCACCCAUGUAAGGCAUUUGGCUAUAAUCGUUAAGUAGAAGGUCCUGCCG |  |  |  |  | apparent Kd (MS2 coat protein [2]; [9]): 8.6 nM; apparent Kd (MS2 coat protein [2]; [10]): 8.2 nM
